Values after ≈ are worked out from the molar mass of the structure shown.
Columns and labels:
[1] = Half-life measured in 0.1 M KPO4 buffer at PH 7; assay type: ADME; details: 0.1 M potassium phosphate buffer
Method in brief: (§1)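 Decay followed as loss of UV absorbance at each compound's absorbance maximum in 0.1 M potassium phosphate, pH 7.0, 0.05–1.0 mM compound. Decay first order; half-life taken as time to 50% absorbance loss, from linear regression, given as mean ± standard deviation.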

[2] = Half-life measured on Bacteroides fragilis in BHIS medium; assay type: ADME, organism-based; details: Bacteroides fragilis culture
[3] = Half-life measured on Escherichia coli SR58 in BHI medium; value ranges from 1-3; assay type: ADME, organism-based; details: Escherichia coli SR58 culture
[4] = test system: Clostridium perfringens; test: Minimum inhibitory concentration measured against Clostridium perfringens strain; assay type: functional
Method in brief: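 Twofold serial dilutions in BHIS medium with 5% Me2SO; each well inoculated with stationary-phase bacterial suspension (10^7 cfu/mL). Plates incubated anaerobically at 37 °C in Gaspak jars; growth scored after 17 h.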

[5] = test system: Escherichia coli; test: Minimum inhibitory concentration measured against Escherichia coli AB1157 strain (Uvr+ Rec+); assay type: functional
Method in brief: (§2)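 Compounds serially diluted 2-fold in BHIS medium containing 5% Me2SO. Each well inoculated with bacteria from a stationary-phase culture, suspension at 10^7 cfu/mL. Incubated anaerobically at 37 °C in Gaspak jars; growth read after 17 h.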

[6] = test system: Escherichia coli; test: Minimum inhibitory concentration measured against Escherichia coli AB1885 strain (UvrB- Rec+); assay type: functional; method in brief: as §2
[7] = test system: Escherichia coli; test: Minimum inhibitory concentration measured against Escherichia coli EE128 strain (Uvr+ RecA-); assay type: functional; method in brief: as §2
[8] = test system: Escherichia coli; test: Minimum inhibitory concentration measured against Escherichia coli EE349 strain (UvrB- Rec+); assay type: functional; method in brief: as §2
[9] = test system: Escherichia coli; test: Minimum inhibitory concentration measured against Escherichia coli SR58 strain (RecA- UvrB-); assay type: functional; method in brief: as §2
[10] = test system: Bacteroides fragilis; test: Minimum inhibitory concentration measured against Bacteroides fragilis strain; assay type: functional; method in brief: as §2
[11] = Half-life measured in BHI spent medium; assay type: ADME
Method in brief: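 Spent BHI medium prepared by removing E. coli by centrifugation and filtration after maximal logarithmic growth. Compound at 0.05–1.0 mM; UV absorbance at its maximum followed. First-order half-life (time to 50% absorbance loss) from linear regression, mean ± standard deviation.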

[12] = Half-life measured on Escherichia coli SR58 in BHI medium; value ranges from 3-4; assay type: ADME, organism-based; details: Escherichia coli SR58 culture
[13] = Half-life measured in 0.1 M KPO4 buffer atPH 7; assay type: ADME; details: 0.1 M potassium phosphate buffer, pH 7; method in brief: as §1
[14] = Half-life measured on Escherichia coli SR58 in BHI medium; value ranges from 4-6; assay type: ADME, organism-based; details: Escherichia coli SR58 culture

SMILES	half-life [1] [min]	half-life [2] [min]	half-life [3] [min]	MIC [4] [µM]	MIC [5] [µM]	MIC [6] [µM]	MIC [7] [µM]	MIC [8] [µM]	MIC [9] [µM]	MIC [10] [µM]	half-life [11] [min]	half-life [12] [min]	half-life [13] [min]	half-life [14] [min]
O=Nc1[nH]cnc1-c1ccccc1	330	< 2	1											
Cn1cnc(-c2ccccc2)c1[N+](=O)[O-]				15 (≈ 3.05 µg/mL)	> 500	> 500	30 (≈ 6.1 µg/mL)	100 (≈ 20.3 µg/mL)	8 (≈ 1.63 µg/mL)	< 2				
Cc1ncc([N+](=O)[O-])n1CCO [METRONIDAZOLE]				13 (≈ 2.23 µg/mL)	> 500	> 500	600 (≈ 103 µg/mL)	> 600	100 (≈ 17.1 µg/mL)	6 (≈ 1.03 µg/mL)				
O=[N+]([O-])c1[nH]cnc1-c1ccccc1				250 (≈ 47.3 µg/mL)	> 500	> 500			130 (≈ 24.6 µg/mL)	30 (≈ 5.68 µg/mL)				
Cn1cnc(-c2ccccc2)c1N=O	540	< 2									40	3		
Cn1cnc(N=O)c1-c1ccccc1		< 2									160		> 600	4
Cn1cnc([N+](=O)[O-])c1-c1ccccc1				> 500	> 500	> 500	> 500	≥ 500	500 (≈ 102 µg/mL)	500 (≈ 102 µg/mL)				
